Usually MIC stands for the lowest concentration that inhibits growth of the organism. Broadly, the IC50 is the concentration that gives 50% inhibition.

Assay [1] concerns Pseudomonas aeruginosa. As to the kind of experiment: Antibacterial activity against Pseudomonas aeruginosa PAO1 assessed as inhibition of visible growth after 18 hrs incubation by standard broth dilution method. Type of assay: functional. The settings on record: PAO1, 18 h. In short, it runs like this:
(§1)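 Broth microdilution per CA-SFM: inoculum 10^5 CFU in 200 μL Mueller–Hinton broth with 2-fold serial dilutions of compound; MIC = lowest concentration with no visible growth after 18 h at 37 °C. Independently repeated at least three times. Strains kept at −80 °C in 15% glycerol and grown routinely in MH broth at 37 °C.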
In general terms: Broth dilution looks for growth in wells or tubes with falling amounts of substance.

Assay [2] concerns Pseudomonas aeruginosa PAO1. The experiment in a line: Inhibition of multidrug resistance efflux pump in Pseudomonas aeruginosa PAO1 assessed as dose required to restore 2 ug/ml chloramphenicol-induced inhibition of visible growth after 18 hrs by standard broth dilution method. In short, it runs like this:
(§2)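 Broth microdilution in MH broth, inoculum 10^5 CFU in 200 μL, 2-fold serial dilutions of derivative with fixed antibiotic (2 μg/mL). Lowest derivative concentration giving complete inhibition of visible growth after 18 h at 37 °C recorded. Antibiotics dissolved in DMSO. Independently repeated at least three times.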

Assay [3] deals with Klebsiella aerogenes. The experiment in a line: Inhibition of multidrug resistance efflux pump in Enterobacter aerogenes EA289 assessed as dose required to restore 2 ug/ml doxycycline-induced inhibition of visible growth after 18 hrs by standard broth dilution method. In short, it runs like this: as §2
The test system of assay [4] is Pseudomonas aeruginosa. As to the kind of experiment: Disruption of outermembrane in Pseudomonas aeruginosa PAO1 assessed as ATP efflux at 2 to 200 uM by bioluminescence method. Type of assay: functional, organism-based. In short, it runs like this: (§3)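 After 5 min an aliquot was vortexed, luciferin–luciferase added and luminescence read for 5 s. ATP quantified with an internal standard; maximal release set with 0.02% […].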

The subject of assay [5] is Pseudomonas aeruginosa PAO1. As to the kind of experiment: Inhibition of multidrug resistance efflux pump in Pseudomonas aeruginosa PAO1 assessed as dose required to restore 2 ug/ml cefepime-induced inhibition of visible growth after 18 hrs by standard broth dilution method. In short, it runs like this: as §2
Assay [6] in a line: Cytotoxicity against CHOK1 cells assessed as decrease in cell viability after 24 hrs by WST-1 assay. Type of assay: cell-based. The note with it: Cricetulus griseus, CHO-K1, 24 h. In short, it runs like this:
(§4)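 CHO-K1 (McCoy's 5A) and human fibroblasts (DMEM), both with 10% bovine calf serum, 2 mM glutamine, penicillin/streptomycin, 37 °C, 5% CO2. Seeded, left overnight, then exposed to various compound concentrations in triplicate for 24 h at 37 °C. Washed three times in PBS, 30 min in PBS with 10% WST-1, A450. Viability as % of medium-only control; IC50 by nonlinear regression.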
On the technique in general: Tetrazolium assays rely on reduction of a dye to a coloured formazan, in cell work by metabolically active cells.

Assay [7] concerns Pseudomonas aeruginosa. As to the kind of experiment: Disruption of outermembrane in Pseudomonas aeruginosa PAO1 assessed as ATP efflux at 2 to 200 uM by bioluminescence method in presence of 2 to 50 ug/ml doxycycline. Type of assay: functional, organism-based. In short, it runs like this: as §3
Assay [8] has as its system Klebsiella pneumoniae. The experiment in a line: Antibacterial activity against Klebsiella pneumoniae KPC2 ST258 assessed as inhibition of visible growth after 18 hrs incubation by standard broth dilution method. The note with it: KPC2, 18 h. Type of assay: functional. The method, boiled down:
as §1

The next assay deals with Staphylococcus aureus. As to the kind of experiment: Antibacterial activity against Staphylococcus aureus DSM799 assessed as inhibition of visible growth after 18 hrs incubation by standard broth dilution method. Type of assay: functional. The note with it: DSM799, 18 h. The method, boiled down: as §1
Assay [9] relates to Pseudomonas aeruginosa. As to the kind of experiment: Disruption of outermembrane in Pseudomonas aeruginosa PAO1 assessed as ATP efflux at 2 mM by bioluminescence method. It counts as functional. In short, it runs like this:
as §3

In assay [10] the test system is Klebsiella aerogenes. As to the kind of experiment: Antibacterial activity against Enterobacter aerogenes EA289 assessed as inhibition of visible growth after 18 hrs incubation by standard broth dilution method. Type of assay: functional. The note with it: EA289, 18 h. In short, it runs like this: as §1
Assay [11] concerns Pseudomonas aeruginosa. The experiment in a line: Disruption of outermembrane in Pseudomonas aeruginosa PAO1 assessed as rate of nitrocefin hydrolysis at 500 uM spectrophotometrically. It counts as functional, organism-based. The method, boiled down:
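PAO1 grown in MH broth at 37 °C to OD600 0.5; then room temperature. Cells centrifuged and washed once in 20 mM potassium phosphate pH 7.2 with 1 mM MgCl2, then exposed to compound. Nitrocefin added to final 50 μg/mL as periplasmic β-lactamase substrate; hydrolysis followed as rising absorbance at 490 nm against untreated control.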

Assay [12] relates to Pseudomonas aeruginosa PAO1. As to the kind of experiment: Inhibition of multidrug resistance efflux pump in Pseudomonas aeruginosa PAO1 assessed as dose required to restore 2 ug/ml doxycycline-induced inhibition of visible growth after 18 hrs by standard broth dilution method. The method, boiled down:
as §2

The subject of assay [13] is Pseudomonas aeruginosa PAO1. The experiment in a line: Inhibition of multidrug resistance efflux pump in Pseudomonas aeruginosa PAO1 assessed as depolarization by spectrofluorometry. The method, boiled down: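 PAO1 grown 24 h at 37 °C in MH broth, washed twice in buffered 250 mM sucrose with 5 mM MgSO4. Loaded with 3 μM 3,3-diethylthiodicarbocyanine iodide for 1 h at 37 °C, then derivative added at various concentrations. Fluorescence read at 0–21 min intervals. Maximum taken as 3 μM dye alone in buffer.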

Assay [14] deals with Klebsiella pneumoniae. The experiment in a line: Inhibition of multidrug resistance efflux pump in Klebsiella pneumoniae KPC2 ST258 assessed as dose required to restore 2 ug/ml doxycycline-induced inhibition of visible growth after 18 hrs by standard broth dilution method. The method, boiled down:
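Broth microdilution in Mueller-Hinton broth, CA-SFM recommendations. Inoculum 10^5 CFU in 200 μL containing 2-fold serial dilutions of derivative plus doxycycline at 2 μg/mL, 37 °C for 18 h. Antibiotics dissolved in DMSO, up to 5% v/v. Repeated independently at least three times.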

The nature of assay [15]: Cytotoxicity against human fibroblasts assessed as decrease in cell viability after 24 hrs by WST-1 assay. It counts as cell-based. The settings on record: Fibroblast. The method, boiled down:
as §4

≈ marks a conversion by molar mass, not a printed value. Calls of active or inactive are those of the source. The rule behind the calls is not given here. Some results are limits rather than exact numbers.

As for `COc1c(Br)cc(/C=C/C(=O)NCCCN(CCCN)CCCN)cc1Br`, the MIC was 100 µM (≈ 50.6 µg/mL) with Pseudomonas aeruginosa [1], greater than 200 µM in the assay with Klebsiella pneumoniae [8], 50 µM (≈ 25.3 µg/mL) with Staphylococcus aureus and greater than 200 µM with Klebsiella aerogenes [10]. In addition, the Activity in [2] was 100 µM; with Klebsiella aerogenes [3], 6.25 µM; in [5] it was 0.4 µM; with Pseudomonas aeruginosa [9], less than 16%; in [12], 3.12 µM; in the assay with Klebsiella pneumoniae [14], 3.12 µM. The inhibition result in the assay with Pseudomonas aeruginosa [4], in the assay on Pseudomonas aeruginosa [7] and in the assay on Pseudomonas aeruginosa [11] was “inactive” throughout. The IC50 in assay [6] was determined as 846 µM; in assay [15], 345 µM. Also, the inhibition result in assay [12] and in assay [13] was “Dose-dependent effect” in each case.

The record behind these values is ChEMBL document CHEMBL3259616, “New Ianthelliformisamine derivatives as antibiotic enhancers against resistant Gram-negative bacteria” (J Med Chem, 2014).
